procasp3 activ – activates human procaspase-3 | P42574 | recombinant procaspase-3 D3A, Ac-DEVD-pNA absorbance 405 nm | activation, % at 8.5 µM | 0.11% of 330,000 active;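 active = activation above the mean of all tested compounds plus 3 SD, cut at about 21% in these data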;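 note: 0% = DMSO alone and 100% = DMSO wells spiked with extra 5 µM PC-3 D3A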
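System: Procaspase-3 D3A mutant. Medium: Zinc-free 300 mM NaCl, 50 mM HEPES, 0.01% Triton X-100. Schedule: 1 h preincubation plus 2 h reaction at 25 °C. Measured by: 405 nm absorbance of p-nitroaniline, reads at 0 and 120 min. Read-out: percent activation relative to control range.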
CHT PAM – human CHT allosteric activation; Q9GZV3; CHT-expressing cells, membrane potential dye, choline EC20; hits give high values; LV-AA mutant CHT in HEK293 cells; B-score at 10 µM; 0.49% of 310,000 active; AID 488977;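 active = initial fluorescence not abnormally high and integrated response B-score, plate-corrected, over 3 SD above library mean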
Target sequence (Q9GZV3 whole entry, looked up): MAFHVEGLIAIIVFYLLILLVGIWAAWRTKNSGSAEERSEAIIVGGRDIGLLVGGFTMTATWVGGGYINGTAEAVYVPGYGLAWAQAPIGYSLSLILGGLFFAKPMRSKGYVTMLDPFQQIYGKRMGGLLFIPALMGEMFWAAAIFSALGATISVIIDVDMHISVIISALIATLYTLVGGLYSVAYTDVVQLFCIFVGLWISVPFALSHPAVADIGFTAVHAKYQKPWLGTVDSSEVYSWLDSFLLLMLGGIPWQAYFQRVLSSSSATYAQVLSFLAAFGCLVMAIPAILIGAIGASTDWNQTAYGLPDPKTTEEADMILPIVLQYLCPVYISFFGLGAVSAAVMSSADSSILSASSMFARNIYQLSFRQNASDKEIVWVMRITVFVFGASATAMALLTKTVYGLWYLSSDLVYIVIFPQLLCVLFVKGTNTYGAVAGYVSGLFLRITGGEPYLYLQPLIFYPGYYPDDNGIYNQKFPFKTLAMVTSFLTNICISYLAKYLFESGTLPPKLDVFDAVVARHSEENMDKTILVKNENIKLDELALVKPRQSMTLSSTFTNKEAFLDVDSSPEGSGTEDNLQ
procasp7 counter – counter-screen for procaspase-3 activators: activators of human procaspase-7; recombinant procaspase-7, Ac-DEVD-pNA absorbance 405 nm; D23A/D198A/D206A triple mutant, cannot self-cleave; scale: DMSO 0, 5 µM enzyme 100; 0.093% of 330,000 active; activation, % at 8.5 µM; AID 463210;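 active = percent activation above the screen-wide mean plus 3 SD, cut at about 25% in these data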
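Material: Procaspase-7 triple mutant (PC-7 D3A) | Quantity: 2 µM procaspase-7 mutant as dispensed | Reagent: DEVD-pNA substrate | Times: 1 h preincubation, 2 h reaction | Technique: 405 nm absorbance of p-nitroaniline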
CHT inh – inhibits the human high affinity choline transporter; 0.86% of 310,000 active; B-score at 10 µM; CHT-expressing cells, membrane potential dye, choline response; hits give low values; Q9GZV3;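 active = B-score over 3 SD under the library average, and starting fluorescence ratio not unusually high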;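 note: choline stimulus applied at its EC90 after an EC20 pre-addition; B-score computed on integrated fluorescence ratio after choline addition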
CHT block conf – human CHT inhibition, confirmatory screen; shares compounds with CHT inh; CHT-expressing cells, choline membrane potential dye; LV-to-AA substituted CHT, HEK293 cells; CHT activity remaining % of control (hits give low values), % at 10 µM; 70% of 2,400 active; AID 493221;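 active = choline transporter activity left, mean of duplicates at 10 µM, below buffer-only control mean minus 3 SD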;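 note: depolarization triggered by choline at its EC90 following an EC20 pre-addition; 0% = hemicholinium-3 full block and 100% = buffer-only control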
HEK293 MPD ctr – CHT inhibitor counter-screen hit in parental HEK293 cells; membrane potential dye, choline response; active = decrease or increase beyond buffer ±3SD; membrane potential ratio readout (active if shifted either direction beyond buffer ±3SD; no single direction) at 10 µM; 4% of 2,400 active; shares compounds with CHT inh;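 note: parental cells lack the transporter so any hit is non-specific; ratio is peak minus trough fluorescence over baseline after EC90 choline challenge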
An asterisk follows results filed as active. This is a sample that favours compounds with a hit; in the whole collection about 1.3% have one here.

CN1CCCC(CC2Oc3ccccc3Sc3ccccc32)C1 (stereo unspecified) was read as procasp3 activ 3.9, CHT PAM inactive, procasp7 counter 1.7, CHT inh -5.24*, CHT block conf 13.6%* and HEK293 MPD ctr inactive.
Screening CC(C)Oc1ccc(/C=N/NC(=O)C(CSCc2ccccc2)NC(=O)c2ccc([N+](=O)[O-])cc2)cc1 (stereo unspecified) returned procasp3 activ 3.8, CHT PAM inactive, procasp7 counter 2.8, CHT inh -5.5*, CHT block conf inactive and HEK293 MPD ctr inactive.
Screening Cc1ccc(CNc2ncc(-c3ccccc3)n2C)o1 returned procasp3 activ -4.0, CHT PAM inactive, procasp7 counter -12.8, CHT inh -5.06*, CHT block conf 33.8%* and HEK293 MPD ctr inactive.
For Cc1ccc(C(=O)N/C(=C/c2ccco2)C(=O)Nc2cccc(C)c2)cc1 the results were procasp3 activ 2.2, CHT PAM inactive, procasp7 counter 5.4, CHT inh -5.72*, CHT block conf 61.6%* and HEK293 MPD ctr inactive.
`CCN1CCN(c2cc(C)c3cc(NC(=S)N4CCOCC4)ccc3n2)CC1` gave procasp3 activ -6.9, CHT PAM inactive, procasp7 counter -12.6, CHT inh -5.85*, CHT block conf 38.6%* and HEK293 MPD ctr inactive.
COc1ccc(C(=O)N2CCCC(O)C2)cc1OC1CCN(C(C)C)CC1 (stereo unspecified) was read as CHT PAM inactive, CHT inh -7.07*, CHT block conf 61.5%* and HEK293 MPD ctr inactive.
Screening COc1ccc2c(O)c(-c3c(C)cc(C)cc3C)c(=O)[nH]c2c1 returned procasp3 activ -0.3, CHT PAM inactive, procasp7 counter 7.5 and CHT inh inactive.
For O=C(c1cc(Cl)ccc1OCc1ccccc1)N1CCOCC1 the results were procasp3 activ 3.2, CHT PAM inactive, procasp7 counter 4.0 and CHT inh inactive.
`C[C@H](CO)N1C[C@H](C)[C@@H](CN(C)C(=O)NC2CCCCC2)Oc2ccc(NS(=O)(=O)c3ccc(F)cc3)cc2C1=O` gave procasp3 activ 1.8 and procasp7 counter 3.1.
For COc1ccc(/C=C2/SC(=S)N(CCCC(=O)N3CCN(C)CC3)C2=O)cc1 the results were procasp3 activ -2.9, CHT PAM inactive, procasp7 counter -27.3, CHT inh -6.45*, CHT block conf 42.4%* and HEK293 MPD ctr inactive.
COc1ccc(CCNc2nc(-c3ccc(O)cc3)cs2)cc1OC was read as procasp3 activ -5.8, CHT PAM inactive, procasp7 counter 0.8, CHT inh -5.01*, CHT block conf inactive and HEK293 MPD ctr inactive.
Screening O=S(=O)(Nc1nc2ccccc2s1)c1ccc(Cl)nc1 returned procasp3 activ 3.6, CHT PAM inactive, procasp7 counter 6.4, CHT inh inactive, CHT block conf 67.0%* and HEK293 MPD ctr inactive.
Screening O=C(NC1CCCCC1)c1ccc(OC2CCN(Cc3ccccn3)CC2)cc1 returned procasp3 activ -5.3, CHT PAM inactive, procasp7 counter 4.9, CHT inh -12.9*, CHT block conf -6.3%* and HEK293 MPD ctr inactive.
Screening Cc1nc(SC2CC(=O)N(c3cc(Cl)cc(Cl)c3)C2=O)nc2c1CCCC2 (stereo unspecified) returned procasp3 activ -8.6, CHT PAM inactive, procasp7 counter -2.5, CHT inh -9.18*, CHT block conf 57.0%* and HEK293 MPD ctr inactive.
For Cc1occc1-c1nnc(SCC(=O)Nc2nccs2)n1CCc1ccccc1 the results were procasp3 activ 16.1, CHT PAM inactive, procasp7 counter 0.7, CHT inh -6.51*, CHT block conf inactive and HEK293 MPD ctr inactive.
For CCOC(=O)c1c(CCl)nc2ccccc2c1C the results were procasp3 activ 1.6, CHT PAM inactive, procasp7 counter -0.5, CHT inh -8.92*, CHT block conf 68.0%* and HEK293 MPD ctr inactive.
Screening COc1ccccc1NC(=O)/C(C#N)=C/c1ccc(OCCN2CCOCC2)c(OC)c1 returned procasp3 activ 1.7, CHT PAM inactive, procasp7 counter -0.6, CHT inh -5.98*, CHT block conf inactive and HEK293 MPD ctr inactive.
Cc1cccc(C(C)C)c1NC(=O)C(C)OC(=O)Cc1n[nH]c(=O)c2ccccc12 (stereo unspecified) was read as procasp3 activ 4.6, CHT PAM inactive, procasp7 counter 5.2 and CHT inh inactive.
Cc1ccc(-c2nc(NCCN(C)C)c3ccccc3n2)cc1 was read as procasp3 activ -2.8, CHT PAM inactive, procasp7 counter 1.7 and CHT inh inactive.
Screening COc1cccc(NC(=O)CN(C)C(=O)CSc2ncnc3sc(C)c(C)c23)c1 returned procasp3 activ -1.7, CHT PAM inactive, procasp7 counter -4.0 and CHT inh inactive.
`CC(/C=C1\SC(=S)N(NS(=O)(=O)c2ccccc2)C1=O)=C\c1ccccc1` gave procasp3 activ -3.2, CHT PAM inactive, procasp7 counter -6.3, CHT inh -5.81*, CHT block conf 54.8%* and HEK293 MPD ctr inactive.
Screening CCc1nc2ccccc2c(C(=O)OCC(=O)N(C)Cc2ccccc2)c1C returned procasp3 activ -3.7 and procasp7 counter 8.1.
For CC(=O)c1cccc(CN2CCC(CO)(CCOc3ccccc3)CC2)c1 the results were procasp3 activ -6.4, CHT PAM inactive, procasp7 counter 2.1 and CHT inh inactive.
Screening CCN(CC)CCCn1c2c(c(SCC(=O)Nc3ccc(OC(F)(F)F)cc3)nc1=O)CCC2 returned procasp3 activ -6.0, CHT PAM inactive, procasp7 counter 12.9, CHT inh -12.2*, CHT block conf 38.4%* and HEK293 MPD ctr inactive.
Cc1nn(CC2CC2)c(=O)n1-c1ccc(Oc2ccccc2)cc1 was read as procasp3 activ -2.9, CHT PAM inactive, procasp7 counter -2.8, CHT inh -11.8*, CHT block conf 59.1%* and HEK293 MPD ctr inactive.
Screening CCOCCCNCC(O)c1ccccc1 (stereo unspecified) returned procasp3 activ -0.5, CHT PAM inactive, procasp7 counter 8.1 and CHT inh inactive.
For O=C(Oc1cccccc1=O)c1ccccc1 the results were procasp3 activ -2.8, CHT PAM inactive, procasp7 counter -3.6, CHT inh -6.88*, CHT block conf inactive and HEK293 MPD ctr inactive.
For O=C1c2ccccc2C(=O)c2c1ccc(C(=O)N1CCCCC1)c2NCCO the results were procasp3 activ -3.9, CHT PAM inactive, procasp7 counter 5.8 and CHT inh inactive.
